Experiment [1] is filed under the species Rattus norvegicus. The experiment in a line: Inhibition of nAChR-mediated nicotine-evoked [3H]DA release in superfused rat striatal slices at 100 nM. Put shortly:
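Rat striatal slices, preloaded with [3H]DA, superfused 36 min with or without 100 nM analogue, then 36 min more with 10 μM S(-)-nicotine added. Inhibition expressed as percent of the nicotine-evoked [3H]DA overflow without analogue. At least three independent experiments, each in duplicate.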

Experiment [2] has as its target Neuronal acetylcholine receptor; alpha4/beta2 (Rattus norvegicus) (UniProt P09483+P12390). The experiment in a line: Displacement of [3H]nicotine from alpha4beta2 nAChR in rat brain membrane at 100 nM. In kind it is cell membranes. Put shortly: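 Whole rat brain membranes, [3H]nicotine binding at 3 nM radioligand; nonspecific binding defined with 10 μM […]. Analogue tested at a 100 nM probe concentration. Inhibition expressed as percent of radioligand binding without analogue. At least three independent experiments, each in duplicate.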
A general note: Displacement assays read how much labelled ligand stays bound in the presence of the test substance.

In experiment [3] the target is Neuronal acetylcholine receptor subunit alpha-7 (Rattus norvegicus) (UniProt Q05941). The experiment is described as follows: Displacement of [3H]methyllycaconitine from alpha7 nAChR in rat brain membrane at 100 nM. In kind it is cell membranes. Put shortly: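 Whole rat brain membranes, [3H]MLA binding at 2.5 nM radioligand; nonspecific binding defined with 10 μM nicotine. Analogue tested at a 100 nM probe concentration. Inhibition expressed as percent of radioligand binding without analogue. At least three independent experiments, each in duplicate.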
Sequence of Neuronal acetylcholine receptor subunit alpha-7 (Rattus norvegicus) (Q05941 whole entry): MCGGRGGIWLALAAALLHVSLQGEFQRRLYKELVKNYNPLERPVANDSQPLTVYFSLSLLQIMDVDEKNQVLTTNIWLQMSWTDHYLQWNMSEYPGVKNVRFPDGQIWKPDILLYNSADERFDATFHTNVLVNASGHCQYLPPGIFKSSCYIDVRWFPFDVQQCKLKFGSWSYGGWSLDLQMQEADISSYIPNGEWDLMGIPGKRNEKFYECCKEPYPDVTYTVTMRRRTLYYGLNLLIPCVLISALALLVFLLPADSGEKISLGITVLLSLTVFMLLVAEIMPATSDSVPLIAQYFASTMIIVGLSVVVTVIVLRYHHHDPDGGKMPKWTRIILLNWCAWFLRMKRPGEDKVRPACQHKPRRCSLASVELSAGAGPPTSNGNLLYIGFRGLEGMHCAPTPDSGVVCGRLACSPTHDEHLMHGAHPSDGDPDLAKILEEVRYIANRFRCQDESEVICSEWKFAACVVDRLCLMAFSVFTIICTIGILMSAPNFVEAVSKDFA

Experiment [4] in a line: Inhibition of nAChR-mediated nicotine-evoked [3H]DA release in superfused rat striatal slices. Put shortly: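 Superfused rat striatal slices, [3H]DA overflow evoked by 10 μM S(-)-nicotine after 36 min analogue pre-exposure, superfusion continued 36 min. Full concentration range 1 nM to 10 μM. IC50 from iterative nonlinear least-squares curve fitting; 4–5 independent experiments, each in duplicate.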

In experiment [5] the target is Neuronal acetylcholine receptor subunit alpha-7 (Rattus norvegicus, UniProt Q05941). The experiment in a line: Displacement of [3H]methyllycaconitine from alpha7 nAChR in rat brain membrane. In kind it is cell membranes.
Sequence of Neuronal acetylcholine receptor subunit alpha-7 (Q05941 whole entry): as above

In general, inhibition refers to the relative decrease from the control value, in per cent. Consider `c1c(CCCCC[n+]2ccc3c(c2)CCCC3)c(CCCCC[n+]2ccc3c(c2)CCCC3)cc(CCCCC[n+]2ccc3c(c2)CCCC3)c1CCCCC[n+]1ccc2c(c1)CCCC2`, for which the inhibition in experiment [1] came out at 27%. The Activity is 0.9% in experiment [2] and 27% in experiment [3].

Consider `Cc1cc(C)c[n+](CCCCCc2cc(CCCCC[n+]3cc(C)cc(C)c3)c(CCCCC[n+]3cc(C)cc(C)c3)cc2CCCCC[n+]2cc(C)cc(C)c2)c1`, for which the inhibition in experiment [1] stood at 45%. For the same compound, the Activity is 3.7% in experiment [2] and 15% in experiment [3].

The compound `Cc1cc[n+](CCCC#Cc2cc(C#CCCC[n+]3ccc(C)c(C)c3)c(C#CCCC[n+]3ccc(C)c(C)c3)cc2C#CCCC[n+]2ccc(C)c(C)c2)cc1C` had an inhibition in experiment [1] of 17%. Besides, the values for the Activity in experiment [2] and in experiment [3] were 9.8% and 0.6%, respectively.

Take `C(#Cc1cc(C#CCCC[n+]2cccc(Cc3ccccc3)c2)c(C#CCCC[n+]2cccc(Cc3ccccc3)c2)cc1C#CCCC[n+]1cccc(Cc2ccccc2)c1)CCC[n+]1cccc(Cc2ccccc2)c1`: the inhibition in experiment [1] is 17%. The Activity came out at 2.9% in experiment [2] and 53% in experiment [3].

By IC50 is commonly meant the concentration at which inhibition is half-maximal. Higher therefore signals a need for much substance. As for `c1ccc(Cc2ccc[n+](CCCCCc3cc(CCCCC[n+]4cccc(Cc5ccccc5)c4)c(CCCCC[n+]4cccc(Cc5ccccc5)c4)cc3CCCCC[n+]3cccc(Cc4ccccc4)c3)c2)cc1`, the inhibition in experiment [1] amounted to 54%. For the same compound, the figures for the Activity in experiment [2] and in experiment [3] were 13% and 16%, respectively. This compound yielded an IC50 in experiment [4] of 28 nM.

The compound `C(#Cc1cc(C#CCCC[n+]2cccc(-c3ccccc3)c2)c(C#CCCC[n+]2cccc(-c3ccccc3)c2)cc1C#CCCC[n+]1cccc(-c2ccccc2)c1)CCC[n+]1cccc(-c2ccccc2)c1` registered an inhibition in experiment [1] of 37%. Further, the Activity amounted to 0.3% in experiment [2] and 53% in experiment [3].

Take `C(#Cc1cc(C#CCCC[n+]2ccc3c(c2)CCCC3)c(C#CCCC[n+]2ccc3c(c2)CCCC3)cc1C#CCCC[n+]1ccc2c(c1)CCCC2)CCC[n+]1ccc2c(c1)CCCC2`: the inhibition in experiment [1] worked out at 24%. Further, the Activity stood at 9.7% in experiment [2] and 17% in experiment [3].

The Ki is a dissociation constant, usually derived from enzyme kinetics or from competition with a known ligand. High values mean weaker binding, low ones tighter binding. In experiment [5], `Cc1ccc[n+](CCCCCCCCCCCC[n+]2cccc(C)c2)c1` displayed a Ki above 100000 nM. This compound displayed a half-maximal inhibitory concentration (IC50) in experiment [4] of 2 nM.

For `CN1CCC[C@H]1c1ccc[n+](CCCC#Cc2cc(C#CCCC[n+]3cccc([C@@H]4CCCN4C)c3)c(C#CCCC[n+]3cccc([C@@H]4CCCN4C)c3)cc2C#CCCC[n+]2cccc([C@@H]3CCCN3C)c2)c1`, the inhibition in experiment [1] was found to be 31%. For the same compound, the Activity in experiment [2] is 38%; in experiment [3], 15%.

The compound `c1ccc2c[n+](CCCCCc3cc(CCCCC[n+]4ccc5ccccc5c4)c(CCCCC[n+]4ccc5ccccc5c4)cc3CCCCC[n+]3ccc4ccccc4c3)ccc2c1` yielded an inhibition in experiment [1] of 63%. The Activity in experiment [2] worked out at 6.5%; in experiment [3] it was 24%. This compound also yielded an IC50 in experiment [4] of 56 nM.

In the case of `OCCCc1ccc[n+](CCCC#Cc2cc(C#CCCC[n+]3cccc(CCCO)c3)c(C#CCCC[n+]3cccc(CCCO)c3)cc2C#CCCC[n+]2cccc(CCCO)c2)c1`, the inhibition in experiment [1] was determined as 41%. For the same compound, the Activity in experiment [2] came out at 0%; in experiment [3], 5.7%.

`Cc1ccc[n+](CCCC#Cc2cc(C#CCCC[n+]3cccc(C)c3)c(C#CCCC[n+]3cccc(C)c3)cc2C#CCCC[n+]2cccc(C)c2)c1` registered an inhibition in experiment [1] of 16%. Besides, the Activity is 11% in experiment [2] and 18% in experiment [3].

In experiment [1], `OCCCc1ccc[n+](CCCCCc2cc(CCCCC[n+]3cccc(CCCO)c3)c(CCCCC[n+]3cccc(CCCO)c3)cc2CCCCC[n+]2cccc(CCCO)c2)c1` showed an inhibition of 64%. Also, the Activity stood at 9.6% in experiment [2] and 20% in experiment [3]. The compound also displayed an IC50 in experiment [4] of 3.38 nM.

`Cc1cc(C)c[n+](CCCC#Cc2cc(C#CCCC[n+]3cc(C)cc(C)c3)c(C#CCCC[n+]3cc(C)cc(C)c3)cc2C#CCCC[n+]2cc(C)cc(C)c2)c1` came in with an inhibition in experiment [1] of 12%. In addition, the Activity stood at 0% in experiment [2] and 3.9% in experiment [3].

`Cc1cc[n+](CCCCCc2cc(CCCCC[n+]3ccc(C)c(C)c3)c(CCCCC[n+]3ccc(C)c(C)c3)cc2CCCCC[n+]2ccc(C)c(C)c2)cc1C`: the inhibition in experiment [1] amounted to 36%. In addition, the figures for the Activity in experiment [2] and in experiment [3] were 0.5% and 18%, respectively.

Consider `C(#Cc1cc(C#CCCC[n+]2ccc3ccccc3c2)c(C#CCCC[n+]2ccc3ccccc3c2)cc1C#CCCC[n+]1ccc2ccccc2c1)CCC[n+]1ccc2ccccc2c1`, for which the inhibition in experiment [1] is 39%. The Activity in experiment [2] is 0%; in experiment [3] it was 4.9%.

In experiment [1], `Cc1cc[n+](CCCCCc2cc(CCCCC[n+]3ccc(C)cc3)c(CCCCC[n+]3ccc(C)cc3)cc2CCCCC[n+]2ccc(C)cc2)cc1` showed an inhibition of 46%. Besides, the Activity in experiment [2] was 12%; in experiment [3], 8%.

`Cc1cc[n+](CCCC#Cc2cc(C#CCCC[n+]3ccc(C)cc3)c(C#CCCC[n+]3ccc(C)cc3)cc2C#CCCC[n+]2ccc(C)cc2)cc1` gave an inhibition in experiment [1] of 35%. Besides, the Activity in experiment [2] is 24%; in experiment [3] it was 3%.

In experiment [1], `CN1CCC[C@H]1c1ccc[n+](CCCCCc2cc(CCCCC[n+]3cccc([C@@H]4CCCN4C)c3)c(CCCCC[n+]3cccc([C@@H]4CCCN4C)c3)cc2CCCCC[n+]2cccc([C@@H]3CCCN3C)c2)c1` registered an inhibition of 43%. The values for the Activity in experiment [2] and in experiment [3] were 7.4% and 26%, respectively.

In experiment [1], `c1ccc(-c2ccc[n+](CCCCCc3cc(CCCCC[n+]4cccc(-c5ccccc5)c4)c(CCCCC[n+]4cccc(-c5ccccc5)c4)cc3CCCCC[n+]3cccc(-c4ccccc4)c3)c2)cc1` had an inhibition of 19%. Moreover, the Activity in experiment [2] was determined as 6.6%; in experiment [3], 33%.

`Cc1ccc[n+](CCCC#Cc2cc(C#CCCC[n+]3cccc(C)c3)cc(C#CCCC[n+]3cccc(C)c3)c2)c1` gave an inhibition in experiment [1] of 40%. Also, the figures for the Activity in experiment [2] and in experiment [3] were 10% and 0%, respectively. In experiment [4], this compound came in with an IC50 of 0.2 nM.

Compound `Cc1ccc[n+](CCCCCc2cc(CCCCC[n+]3cccc(C)c3)c(CCCCC[n+]3cccc(C)c3)cc2CCCCC[n+]2cccc(C)c2)c1` registered an inhibition in experiment [1] of 8%. In addition, the Activity in experiment [2] and in experiment [3] was 12% in each case.
